Source: ChEMBL document CHEMBL4622841, “Structural modifications of indolinones bearing a pyrrole moiety and discovery of a multi-kinase inhibitor with potent antitumor activity” (Bioorg Med Chem, 2020)
Calls of active or inactive are those of the source. The calls are words filed in the database; no cut-off is given here.

Tests used:
[1] = target: T1, Cyclin-dependent kinase 2 (Homo sapiens, UniProt P24941); assay: Inhibition of CDK2 (unknown origin) at 1 uM using FAM-labeled peptide and ATP as substrate preincubated for 10 mins followed by substrate addition measured after 1 hr by mobility shift assay
HUVEC = assay: Induction of apoptosis in human HUVEC cells assessed as early apoptotic cells at 0.3 uM incubated for 48 hrs by Annexin-V-FITC/propidium iodide staining-based flow cytometric analysis (reference value: 3.63%); type: functional
HepG2 [2] = assay: Inhibition of receptor tyrosine kinase in human HepG2 cells assessed as reduction in ERK phosphorylation at Thr202/Tyr204 residues at 3 uM after 24 hrs by Western blotting analysis; type: cell-based
Procedure, shortened: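 Cells cultured overnight, then treated with compound at different concentrations for 24 h. About 1×10⁶ cells harvested and immunoblotted for p-AKT (Ser473), AKT, p-ERK (Thr202/Tyr204), ERK, with GAPDH as loading control. Detection by chemiluminescence and gel imaging. Blots shown are representative of several experiments.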

MKN-74 [3] = assay: Induction of apoptosis in human MKN74 cells assessed as viable cells at 0.3 uM incubated for 72 hrs by Annexin-V-FITC/propidium iodide staining-based flow cytometric analysis (reference value: 76.84%); type: functional; details: MKN-74, 72 h, read-out: Activity
[4] = target: T2, Serine/threonine-protein kinase B-raf (Homo sapiens, UniProt P15056); assay: Inhibition of B-Raf (unknown origin) at 1 uM using FAM-labeled peptide and ATP as substrate preincubated for 10 mins followed by substrate addition measured after 1 hr by mobility shift assay
T2 sequence (P15056 whole entry): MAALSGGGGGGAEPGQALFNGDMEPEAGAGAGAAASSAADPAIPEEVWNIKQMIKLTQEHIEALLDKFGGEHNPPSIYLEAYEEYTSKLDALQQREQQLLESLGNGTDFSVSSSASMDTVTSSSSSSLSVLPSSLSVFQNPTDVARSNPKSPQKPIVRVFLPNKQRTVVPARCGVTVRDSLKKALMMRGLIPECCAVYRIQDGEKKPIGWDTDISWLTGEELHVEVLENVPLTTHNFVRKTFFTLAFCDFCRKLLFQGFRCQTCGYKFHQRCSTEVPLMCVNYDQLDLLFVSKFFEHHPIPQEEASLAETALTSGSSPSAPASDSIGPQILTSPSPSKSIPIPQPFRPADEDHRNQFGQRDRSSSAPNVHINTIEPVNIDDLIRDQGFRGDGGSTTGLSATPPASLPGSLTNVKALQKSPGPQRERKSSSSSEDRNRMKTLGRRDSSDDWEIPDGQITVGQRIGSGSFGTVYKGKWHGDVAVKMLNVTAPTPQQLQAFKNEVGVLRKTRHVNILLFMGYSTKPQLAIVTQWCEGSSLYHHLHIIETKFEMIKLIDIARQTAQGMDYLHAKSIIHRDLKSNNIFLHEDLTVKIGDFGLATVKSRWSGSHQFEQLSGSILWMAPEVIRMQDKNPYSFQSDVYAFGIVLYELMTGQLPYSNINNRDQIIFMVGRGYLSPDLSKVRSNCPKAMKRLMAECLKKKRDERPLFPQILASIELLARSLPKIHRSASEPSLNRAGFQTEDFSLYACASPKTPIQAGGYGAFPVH

[5] = Intrinsic clearance in human liver microsomes; type: ADME, Microsome; details: read-out: CLH
MKN-74 [6] = assay: Induction of apoptosis in human MKN74 cells assessed as viable cells at 3 uM incubated for 72 hrs by Annexin-V-FITC/propidium iodide staining-based flow cytometric analysis (reference value: 76.84%); type: functional; details: MKN-74, 72 h, read-out: Activity
[7] = target: T1, Cyclin-dependent kinase 2; assay: Inhibition of CDK2 (unknown origin) using FAM-labeled peptide and ATP as substrate preincubated for 10 mins followed by substrate addition measured after 1 hr by mobility shift assay
HepG2 [8] = assay: Induction of apoptosis in human HepG2 cells assessed as early apoptotic cells at 3 uM incubated for 72 hrs by Annexin-V-FITC/propidium iodide staining-based flow cytometric analysis (reference value: 1.08%); type: functional
[9] = Inhibition of GST-tagged human recombinant VEGFR3 cytoplasmic domain (800 to 1297 residues) Q890H/V1128L/H1146R mutant expressed in baculovirus expression system using FAM-labeled peptide and ATP as substrate preincubated for 10 mins followed by substrate addition measured after 1 hr by mobility shift assay
MKN-74 [10] = assay: Induction of apoptosis in human MKN74 cells assessed as necrotic cells at 1 uM incubated for 72 hrs by Annexin-V-FITC/propidium iodide staining-based flow cytometric analysis (reference value: 6.29%); type: functional
HepG2 [11] = assay: Inhibition of colony formation in human HepG2 cells measured after 14 days by crystal violet staining-based assay; type: functional, cell-based
Procedure, shortened: (§1)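 Cells plated and exposed to test agent at a range of concentrations for 14 days, then colonies counted. Colony formation expressed relative to vehicle-treated cells as mean ± SEM. Significance versus vehicle by unpaired two-tailed Student's t-test.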

[12] = target: T2, Serine/threonine-protein kinase B-raf; assay: Inhibition of B-Raf (unknown origin) using FAM-labeled peptide and ATP as substrate preincubated for 10 mins followed by substrate addition measured after 1 hr by mobility shift assay
[13] = target: T3, Serine/threonine-protein kinase Chk1 (Homo sapiens) (UniProt O14757); assay: Inhibition of CHK (unknown origin) at 1 uM using FAM-labeled peptide and ATP as substrate preincubated for 10 mins followed by substrate addition measured after 1 hr by mobility shift assay
T3 sequence (whole entry): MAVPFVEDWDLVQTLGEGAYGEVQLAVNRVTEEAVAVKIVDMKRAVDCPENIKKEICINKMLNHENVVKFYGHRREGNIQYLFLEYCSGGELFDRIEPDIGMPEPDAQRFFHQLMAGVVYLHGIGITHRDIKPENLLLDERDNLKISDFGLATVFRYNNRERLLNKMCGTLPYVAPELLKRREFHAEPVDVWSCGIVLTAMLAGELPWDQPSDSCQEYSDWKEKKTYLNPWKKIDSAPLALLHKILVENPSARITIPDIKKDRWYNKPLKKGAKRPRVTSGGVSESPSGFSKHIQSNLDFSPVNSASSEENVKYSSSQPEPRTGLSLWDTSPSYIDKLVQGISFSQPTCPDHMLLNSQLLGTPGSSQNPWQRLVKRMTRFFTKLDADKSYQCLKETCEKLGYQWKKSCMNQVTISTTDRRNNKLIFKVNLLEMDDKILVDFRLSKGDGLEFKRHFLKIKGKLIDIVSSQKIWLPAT

HepG2 [14] = assay: Induction of apoptosis in human HepG2 cells assessed as early apoptotic cells at 1 uM incubated for 72 hrs by Annexin-V-FITC/propidium iodide staining-based flow cytometric analysis (reference value: 1.08%); type: functional
HT-29 [15] = assay: Induction of apoptosis in human HT-29 cells assessed as early apoptotic cells at 3 uM incubated for 72 hrs by Annexin-V-FITC/propidium iodide staining-based flow cytometric analysis (reference value: 3.18%); type: functional
MKN-74 [16] = assay: Induction of apoptosis in human MKN74 cells assessed as necrotic cells at 3 uM incubated for 72 hrs by Annexin-V-FITC/propidium iodide staining-based flow cytometric analysis (reference value: 6.29%); type: functional
HepG2 [17] = assay: Induction of apoptosis in human HepG2 cells incubated for 72 hrs by Annexin-V-FITC/propidium iodide staining-based flow cytometric analysis; type: functional, cell-based
[18] = target: Vascular endothelial growth factor receptor 2 (Homo sapiens, UniProt P35968); assay: Inhibition of N-terminal GST fused human VEGFR2 cytoplasmic domain (790 to 1356 (end) residues) expressed in baculovirus expression system using FAM-labeled peptide and ATP as substrate preincubated for 10 mins followed by substrate addition measured after 1 hr by mobility shift assay
Vascular endothelial growth factor receptor 2, sequence (P35968 whole entry, the tested form may be a part): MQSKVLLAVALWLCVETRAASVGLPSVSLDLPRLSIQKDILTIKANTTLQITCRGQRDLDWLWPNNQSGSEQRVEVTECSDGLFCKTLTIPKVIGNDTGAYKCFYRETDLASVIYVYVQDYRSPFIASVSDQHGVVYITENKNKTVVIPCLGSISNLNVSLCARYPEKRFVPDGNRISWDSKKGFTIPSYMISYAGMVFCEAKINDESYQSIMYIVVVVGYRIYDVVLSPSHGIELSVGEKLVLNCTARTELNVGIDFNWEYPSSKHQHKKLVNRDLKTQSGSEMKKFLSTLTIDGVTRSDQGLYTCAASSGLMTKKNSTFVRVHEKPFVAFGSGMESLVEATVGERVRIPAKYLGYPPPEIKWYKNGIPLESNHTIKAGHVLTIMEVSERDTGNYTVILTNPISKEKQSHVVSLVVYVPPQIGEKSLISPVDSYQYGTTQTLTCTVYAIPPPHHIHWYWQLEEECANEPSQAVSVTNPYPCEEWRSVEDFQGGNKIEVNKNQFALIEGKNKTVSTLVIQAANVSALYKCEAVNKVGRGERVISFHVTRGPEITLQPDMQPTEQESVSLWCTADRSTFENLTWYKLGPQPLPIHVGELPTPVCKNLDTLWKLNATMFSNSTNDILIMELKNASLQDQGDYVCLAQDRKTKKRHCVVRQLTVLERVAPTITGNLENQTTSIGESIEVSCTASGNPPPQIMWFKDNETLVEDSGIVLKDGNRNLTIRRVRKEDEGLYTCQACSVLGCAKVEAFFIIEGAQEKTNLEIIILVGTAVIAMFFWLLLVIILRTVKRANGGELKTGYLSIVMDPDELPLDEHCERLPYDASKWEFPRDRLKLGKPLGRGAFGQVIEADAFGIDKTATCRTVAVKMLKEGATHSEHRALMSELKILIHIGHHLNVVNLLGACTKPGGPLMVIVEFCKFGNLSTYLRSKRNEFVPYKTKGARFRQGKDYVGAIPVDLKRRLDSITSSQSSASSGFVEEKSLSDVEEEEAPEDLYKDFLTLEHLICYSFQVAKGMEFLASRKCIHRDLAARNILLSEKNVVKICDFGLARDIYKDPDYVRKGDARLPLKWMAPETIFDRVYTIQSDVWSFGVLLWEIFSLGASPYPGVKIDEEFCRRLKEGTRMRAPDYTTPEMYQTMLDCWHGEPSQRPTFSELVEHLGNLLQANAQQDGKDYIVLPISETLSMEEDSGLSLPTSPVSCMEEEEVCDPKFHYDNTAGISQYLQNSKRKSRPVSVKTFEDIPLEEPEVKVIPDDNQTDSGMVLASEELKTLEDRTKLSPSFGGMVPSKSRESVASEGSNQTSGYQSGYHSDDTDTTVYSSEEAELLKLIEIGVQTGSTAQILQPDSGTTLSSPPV

[19] = target: Fibroblast growth factor receptor 1 (Homo sapiens, UniProt P11362); assay: Inhibition of N-terminal GST fused human recombinant FGFR1 cytoplasmic domain (398 to 822 (end) residues) expressed in baculovirus expression system using FAM-labeled peptide and ATP as substrate preincubated for 10 mins followed by substrate addition measured after 1 hr by mobility shift assay
Fibroblast growth factor receptor 1, sequence (P11362 whole entry, the tested form may be a part): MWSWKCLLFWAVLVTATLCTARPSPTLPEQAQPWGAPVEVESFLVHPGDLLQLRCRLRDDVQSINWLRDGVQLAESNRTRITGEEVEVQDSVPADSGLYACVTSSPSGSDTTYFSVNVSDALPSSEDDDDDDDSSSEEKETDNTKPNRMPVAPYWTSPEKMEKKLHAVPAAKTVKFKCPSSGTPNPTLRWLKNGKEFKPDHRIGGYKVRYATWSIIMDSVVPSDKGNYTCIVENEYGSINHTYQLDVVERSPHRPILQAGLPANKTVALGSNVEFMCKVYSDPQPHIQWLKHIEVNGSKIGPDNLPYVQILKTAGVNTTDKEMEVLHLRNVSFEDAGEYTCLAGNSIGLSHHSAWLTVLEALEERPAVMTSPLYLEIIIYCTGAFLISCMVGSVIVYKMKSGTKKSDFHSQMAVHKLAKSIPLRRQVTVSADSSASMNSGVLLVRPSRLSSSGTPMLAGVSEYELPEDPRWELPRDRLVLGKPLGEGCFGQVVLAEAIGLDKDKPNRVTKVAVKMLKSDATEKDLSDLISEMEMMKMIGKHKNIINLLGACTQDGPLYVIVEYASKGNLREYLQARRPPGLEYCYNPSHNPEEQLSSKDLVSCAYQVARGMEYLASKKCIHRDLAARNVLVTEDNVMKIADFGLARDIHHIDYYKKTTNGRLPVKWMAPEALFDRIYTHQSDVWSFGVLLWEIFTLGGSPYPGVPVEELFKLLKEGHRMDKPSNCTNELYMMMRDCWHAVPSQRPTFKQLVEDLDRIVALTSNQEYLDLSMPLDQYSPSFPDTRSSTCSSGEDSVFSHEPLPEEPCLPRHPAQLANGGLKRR

HT-29 [20] = assay: Inhibition of colony formation in human HT-29 cells measured after 14 days by crystal violet staining-based assay; type: functional, cell-based; procedure, shortened: as §1
HT-29 [21] = assay: Antitumor activity against human HT-29 cells xenografted in nu/nu mouse assessed as tumour growth inhibition at 100 mg/kg, po qd for 18 days and measured twice per week by vernier caliper method; type: functional; details: HT-29, po, 432 h, read-out: TGI
MKN-74 [22] = assay: Induction of apoptosis in human MKN74 cells assessed as early apoptotic cells at 3 uM incubated for 72 hrs by Annexin-V-FITC/propidium iodide staining-based flow cytometric analysis (reference value: 1.98%); type: functional
HT-29 [23] = assay: Induction of apoptosis in human HT-29 cells assessed as late apoptotic cells at 3 uM incubated for 72 hrs by Annexin-V-FITC/propidium iodide staining-based flow cytometric analysis (reference value: 6.12%); type: functional
HT-29 [24] = assay: Induction of apoptosis in human HT-29 cells assessed as late apoptotic cells at 0.3 uM incubated for 72 hrs by Annexin-V-FITC/propidium iodide staining-based flow cytometric analysis (reference value: 6.12%); type: functional

For `COC(=O)c1ccc2c(c1)NC(=O)/C2=C(\Nc1ccc(-n2c(C)ccc2CN2CCN(C)CC2)cc1)c1ccccc1`, the inhibition [1] was “inactive”, the Activity (HUVEC) was 2.36% and the inhibition (HepG2 [2]) was “Active”. For the same compound, the viability at 0.3 µM (MKN-74 [3]) was 73.5%, the inhibition [4] was “inactive” and the CLint scaled [5] was 82 mL/min/kg. For the same compound, the viability at 3 µM (MKN-74 [6]) was 8.53%, the IC50 [7] was greater than 1000 nM and the Activity (HepG2 [8]) was 16.52%. For the same compound, the IC50 [9] was 6.3 nM, the Activity (MKN-74 [10]) was 4.52% and the inhibition (HepG2 [11]) was “Dose-dependent effect”. The IC50 [12] was greater than 1000 nM, the inhibition [13] was “inactive” and the Activity (HepG2 [14]) was 17.61%. For the same compound, the Activity (HT-29 [15]) was 0.54%, the Activity (MKN-74 [16]) was 4.15% and the Activity (HepG2 [17]) was “Dose-dependent effect”. For the same compound, the IC50 [18] was 6.5 nM, the IC50 [19] was 23 nM and the inhibition (HT-29 [20]) was “Dose-dependent effect”. The inhibition in vivo at 100 mg/kg (HT-29 [21]) was 13.4%, the Activity (MKN-74 [22]) was 8.01% and the Activity (HT-29 [23]) was 88.27%. For the same compound, the Activity (HT-29 [24]) was 11.99%.
